# Source: PubChem BioAssay
# CHRM4 antagonist = blocks acetylcholine activation of human M4 receptor; P08173; CHO-hM4 cells, ACh EC80, Fluo-8 calcium fluorescence; inhibition, % at 3 µM; actives 0.73% (n = 360,000); AID 624125;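 active means inhibition above its plate's cutoff, the mean inhibition of sample wells plus 3 SD, cut at about 27% in these data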;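 further: 0% = acetylcholine EC80 with DMSO and 100% = DMSO without agonist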
# CHRM5 PAM = positive allosteric modulators of human muscarinic M5 receptor | P08912 | CHO-K1 hM5, Fluo-8 calcium, ACh EC20 PAM; 0% = ACh EC20, 100% = ACh EC100 | activation, % at 3 µM | actives 0.3% (n = 360,000) | AID 624038;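 active means activation above the run cutoff, the mean activation of all test compounds plus 3 SD, cut at about 18% in these data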
# Target sequence (P08912 whole entry, looked up): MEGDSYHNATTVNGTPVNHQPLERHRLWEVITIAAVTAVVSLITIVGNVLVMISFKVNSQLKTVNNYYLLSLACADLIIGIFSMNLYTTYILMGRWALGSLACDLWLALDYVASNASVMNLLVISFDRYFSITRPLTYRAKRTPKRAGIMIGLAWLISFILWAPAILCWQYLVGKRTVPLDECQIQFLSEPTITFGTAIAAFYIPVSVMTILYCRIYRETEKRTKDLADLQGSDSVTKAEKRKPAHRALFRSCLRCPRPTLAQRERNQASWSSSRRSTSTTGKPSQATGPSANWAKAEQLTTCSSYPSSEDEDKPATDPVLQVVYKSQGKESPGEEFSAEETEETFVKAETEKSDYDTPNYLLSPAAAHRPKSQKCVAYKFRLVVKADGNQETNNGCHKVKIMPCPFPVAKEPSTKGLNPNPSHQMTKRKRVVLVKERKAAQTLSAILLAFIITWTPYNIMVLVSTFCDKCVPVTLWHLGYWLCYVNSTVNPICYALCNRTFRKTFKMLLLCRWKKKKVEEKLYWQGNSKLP
#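 System: CHO-K1 hM5 cells. Reagent: acetylcholine, EC20 level. Compound dosing: single dose, 3 µM nominal final test concentration. Timing: Post-acetylcholine fluorescence recording 140 s. Detection: Fluo-8 calcium fluorescence. Read-out: % activation, ACh-normalized. Benchmarks: ACh EC20 and EC100 wells. Repeats: singlicate, one well per test compound.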
# CHRM5 antagonist = antagonists of human muscarinic M5 receptor (CHRM5). P08912. CHO-hM5 cells, Fluo-8 calcium fluorescence, ACh EC80. inhibition, % at 3 µM. actives 0.59% (n = 360,000). AID 624040;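 active means inhibition above a per-plate cutoff, the mean of that plate's test compounds plus 3 SD, cut at about 27% in these data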;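 further: 0% = acetylcholine EC80 with DMSO and 100% = DMSO without agonist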
# M4 ag = CHRM4 agonism in calcium assay; P08173; CHO-K1 hM4/Gqi5, Fluo-8 calcium fluorescence; vehicle 0%, full acetylcholine response 100%; activation, % at 3 µM; actives 0.14% (n = 360,000); AID 624127;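 active means activation above the run mean over all test wells plus 3 SD, cut at about 32% in these data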;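 further: peak over basal fluorescence ratio per well then scaled between controls; 0% = DMSO wells and 100% = acetylcholine at EC100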
# CHRM4 PAM = positive allosteric modulators of human muscarinic M4 receptor; P08173; CHO-K1 hM4/Gqi5, Fluo-8 calcium fluorescence, ACh EC20; 0% = ACh EC20, 100% = maximal ACh; activation, % at 3 µM; actives 0.4% (n = 360,000);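 active means activation above its plate's cutoff, the mean activation of sample wells plus 3 SD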
# CHRM5 agonist = CHRM5 agonism in calcium assay; CHO-K1 hM5 cells, Fluo-8 calcium fluorescence; 0% DMSO wells, 100% maximal acetylcholine response; activation, % at 3 µM; actives 0.19% (n = 360,000); AID 624037;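 active means activation above the run's mean over test compounds plus 3 SD, cut at about 23% in these data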;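 further: signal is peak over basal fluorescence ratio across the kinetic read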
# Active calls of the source: *. An excerpt weighted towards active compounds, which were near 1.8% of everything screened.
SMILES,CHRM4 antagonist,CHRM5 PAM,CHRM5 antagonist,M4 ag,CHRM4 PAM,CHRM5 agonist
COc1ccc(OCC(=O)NNC(=S)NC(=O)C2CC2)cc1,-11,-2,-6,0,9,-4
CC1(OC(=O)C2CCCC2)C(=O)C=C2C=C(c3ccsc3)N(CCCCO)C=C2C1=O (stereo unspecified),-3,3,7,1,-3,-1
CC(NC(=O)COC(=O)c1ccc([N+](=O)[O-])s1)c1ccccc1 (stereo unspecified),-1,32*,9,2,12,1
COc1cc(/C=N/NC(=O)c2ccncc2)ccc1Oc1ccc([N+](=O)[O-])cn1,-3,18*,-14,1,-1,3
Cc1cc(N)n(-c2ccc([N+](=O)[O-])cc2)n1,-15,20*,-18,3,10,5
C[N+]12CCC(CC1)C(OC(=O)C(O)(c1ccccc1)c1ccccc1)C2 (stereo unspecified),100*,-18,99*,0,-18,-2
COc1ccc(C2=CC(=O)CC(C)(C)C2)cc1OC,-3,0,8,0,14,1
CC(c1nccs1)N(C)C(=O)c1ccc(OC2CCN(CCc3ccccc3)CC2)cc1 (stereo unspecified),31*,-14,36*,2,-16,-9
COc1ccc(C(=O)/C(=C\c2ccco2)N2C=CC=CC2=C(C#N)C#N)cc1,18,-9,3,4,-9,-7
O=C(Nc1cccc(C(=O)O)c1)/C(=C/c1ccc2c(c1)OCO2)NC(=O)c1cccc(Br)c1,-2,-13,28*,2,2,0
CCC(=O)Nc1cccc(-c2ccc(N3CCC(C)CC3)nn2)c1,-8,20*,-20,1,8,-2
CCN=C(NCC)SC1CC(=O)N(c2cccc(OC)c2)C1=O (stereo unspecified),27*,-20,25,17,-14,5
COc1ccc(C)cc1NC(=O)Cc1csc(NC(=O)Nc2ccccc2OC)n1,-22,-5,1,7,3,2
CC(=O)C1=CN(Cc2ccccc2)CCC1=O,8,-1,4,2,-5,-2
Cc1sc2ncnc(NCC3COc4ccccc4O3)c2c1C (stereo unspecified),32*,-17,38*,11,-12,1
CCOc1ccc(C2NCCc3cc(OC)c(OC)cc32)cc1OC (stereo unspecified),-11,8,-2,1,14*,-2
O=c1oc2cc(O)ccc2cc1S(=O)(=O)c1ccccc1,-13,5,-12,1,0,-2
COC(=O)[C@@]12C[C@@H](CC(=O)NCc3ccccc3)C(=O)N(Cc3ccc4c(c3)OCO4)C1=CCC(C)(C)C2,0,2,-3,11,3,0
CCN(C(=O)CSc1nc2ccccc2n1C)C1CCS(=O)(=O)C1 (stereo unspecified),3,2,0,1,6,1
COc1ccc(OC)c(-c2csc(N(CC3CCCO3)C(=O)C3CCCCC3)n2)c1 (stereo unspecified),2,-2,5,-1,2,2
CC(C)C[C@H]1CNC(=S)N1CC1CCN(CCCC2CCCC2)CC1,34*,-18,17,1,-14,-3
CC(C)CN=Cc1c(O)c([N+](=O)[O-])cc2oc3c(c12)CCCC3,8,4,-1,-2,17,3
CC(C)Cc1ccc(C(C)C(=O)Nc2nccs2)cc1 (stereo unspecified),30*,-1,26,34*,-6,38*
O=C(N/N=C/c1ccco1)C1CC1(c1ccccc1)c1ccccc1 (stereo unspecified),28*,-10,11,-1,11,-3
O=C(COc1ccc([N+](=O)[O-])cc1)NNC(=O)Nc1cccc(F)c1,7,-11,29*,1,-6,0
SMILES,CHRM4 antagonist,CHRM5 PAM,CHRM5 antagonist,M4 ag,CHRM4 PAM,CHRM5 agonist
O=C1c2ccccc2C(=O)N1CC#CCN1CCN(C(c2ccccc2)c2ccccc2)CC1,-23,-14,6,0,-7,-7
Cn1cnnc1SCC(=O)c1ccc(O)c(O)c1,-7,4,2,1,0,1
c1ccc(CN2CCN(C3CCCSc4ccccc43)CC2)cc1 (stereo unspecified),35*,5,-4,1,-13,-19
O=C(CSc1nc(=O)n2ccccc2n1)N1CCCCCC1,-1,0,-5,0,-1,-5
COC(=O)CCCn1cc(CN2CC(N3CCN(C)CC3)CS2(=O)=O)nn1 (stereo unspecified),6,3,-4,1,1,4
C/C(=N\NC(=O)Cn1cc([N+](=O)[O-])cn1)c1ccc(O)cc1,0,-4,2,1,-9,-13
COC(=O)c1cc2c(ccn2-c2ccc(F)cc2)n1Cc1cccc(OC)c1,0,3,-3,1,2,-1
CCCOc1nnnn1-c1ccccc1,-4,6,0,0,19*,-1
CNS(=O)(=O)c1ccc(NC(=O)C2c3ccccc3Oc3ccccc32)cc1,3,-1,7,5,-6,11
Cc1cc(C(=O)N2CCN(S(=O)(=O)c3ccccc3F)CC2)c(C)o1,-6,0,-4,3,5,-2
Cc1ccc2cc3cc(C(=O)NCCN4CCOCC4)oc3nc2c1,-6,21*,-13,3,12,2
CCCNC(=O)c1ccccc1NS(=O)(=O)c1ccc(OC)c(OC)c1,-5,8,6,1,10,-1
Cc1cc2cc3c(cc2nc1SCC(=O)OC(C)C)OCO3,-8,3,-6,1,24*,-1
COc1ccc(CNC(=O)C(c2ccco2)N(C(=O)c2ccccn2)c2ccccc2)cc1 (stereo unspecified),-2,-2,1,10,-7,5
CS(=O)(=O)N1CC2CCCN2c2ccc(C(F)(F)F)cc21 (stereo unspecified),-12,2,6,3,11,-3
O=C(CSc1nnnn1-c1ccccc1)NCc1cccs1,-7,20*,-17,1,6,3
CN(C)c1cc[n+](CC(=O)Nc2ccc(Oc3ccccc3)cc2)cc1,43*,-14,11,1,-22,-12
